Experimental data from ChEMBL document CHEMBL1130979, “Synthesis, X-ray crystal structure, and biological activity of FR186054, a novel, potent, orally active inhibitor of acyl-CoA:cholesterol O-acyltransferase (ACAT) bearing a pyrazole ring” (Bioorg Med Chem Lett, 1998).

Tests used:
Format in all cases: functional
[1] = test system: Rattus norvegicus; assay: Hypocholesterolemic activity to reduce plasma total cholesterol level by 50% after dietary administration in cholesterol-fed rats; settings: feed or water
In short: (§1)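 Male rats (n = 4) received compound admixed in diet supplemented with 1% cholesterol and 0.5% cholic acid for 7 days. Plasma total cholesterol then measured, percent change vs control calculated. Reported as percent reduction at the dose given or as ED50 (dose lowering total cholesterol by 50%). Significance by unpaired two-tailed Student's t-test.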

[2] = test system: Rattus norvegicus; assay: Percent reduction in total cholesterol at greater than 1 mg/kg dose; in short: as §1
[3] = test system: Rattus norvegicus; assay: Percent reduction in total cholesterol at less than 0.1 mg/kg dose; in short: as §1
[4] = test system: Rattus norvegicus; assay: Hypocholesterolemic activity by administration of gavage in PEG400 as a vehicle in cholesterol-fed rats.; settings: po
In short: (§2)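 Male rats (n = 4) made hypercholesterolemic on diet with 1% cholesterol and 0.5% cholic acid for 2 days. Compound then dissolved in PEG400 and given orally by gavage once daily in the evening for 3 days, cholesterol-enriched diet continued. Plasma total cholesterol measured; ED50 = dose lowering plasma total cholesterol by 50% of control.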

[5] = test system: Rattus norvegicus; assay: Hypocholesterolemic activity by administration of gavage in PEG400 as a vehicle in cholesterol-fed rats; settings: po; in short: as §2

Compound | ED50 [1] [mg/kg] | Reduction [2] [%] | Reduction [3] [%] | ED50 [4] [mg/kg] | ED50 [5] [mg/kg]
Cc1cc(C)c(NC(=O)N(Cc2ccccc2)Cc2cccc(-c3cc[nH]n3)c2)c(C)c1 | > 1 | 36 |  |  | 
COc1ccc(CN(Cc2cccc(-c3cc[nH]n3)c2)C(=O)Nc2c(SC)cc(C)nc2SC)cc1 | < 0.1 |  | 81 |  | 
CSc1cc(C)nc(SC)c1NC(=O)N(Cc1ccc(F)cc1)Cc1cccc(-c2cc[nH]n2)c1 | < 0.1 |  | 66 |  | 
CSc1cc(C)nc(SC)c1NC(=O)N(Cc1ccccc1)Cc1cccc(-c2cc[nH]n2)c1 | 0.046 |  |  | 0.44 | 
CSc1cc(C)nc(SC)c1NC(=O)N(Cc1ccc(N(C)C)cc1)Cc1cccc(-c2cc[nH]n2)c1 | < 0.1 |  | 61 |  | 
CCCCCCCN(Cc1ccc(CC(C)(C)C)cc1)C(=O)Nc1ccc(F)cc1F [CL-277082] | 5 |  |  |  | 
O=C(Nc1c(F)cc(F)cc1F)N(Cc1ccccc1)Cc1cccc(-c2cc[nH]n2)c1 | 0.096 |  |  |  | 8.6
